For experiment [1], the system named is A549. In words: Percent growth inhibition against human lung A-549 cell lines at the concentration of 10E-4. It counts as functional.
For experiment [2], the system named is Calf thymus DNA. Nature of the experiment: Thermal denaturation of calf thymus DNA at 0 h at 37 degree C. The settings on record: Bos taurus. It counts as nucleic-acid assay. The essentials: (§1)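 Calf thymus DNA at 100 μM with ligand at 20 μM (1:5 [PBD]/[DNA] molar ratio), in 10 mM sodium phosphate plus 1 mM EDTA, pH 7.00 ± 0.01. Samples were incubated at 37 °C for 0 h or 18 h before thermal melting. The value is the induced ΔTm against DNA alone, whose Tm is the mean of 10 separate determinations.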

Experiment [3] relates to HT-29. Nature of the experiment: Percent growth Inhibition against human colon HT-29 cell lines at the concentration of 10E-6. It counts as functional.
Experiment [4] deals with SiHa. In words: Percent growth inhibition against human cervix SiHa cell lines at the concentration of 10E-5. It counts as functional.
For experiment [5], the system named is HOP-62. In words: Percent growth inhibition against human lung HOP-62 cell lines at the concentration of 10E-6. It counts as functional.
Experiment [6] has as its system SiHa. Nature of the experiment: Percent growth inhibition against human cervix SiHa cell lines at the concentration of 10E-4. Type of experiment: functional.
Experiment [7] deals with HCT-15. In words: Percent growth inhibition against human colon HCT-15 cell lines at the concentration of 10E-5. It counts as functional.
Experiment [8] has as its system A549. In words: Percent growth inhibition against human lung A-549 cell lines at the concentration of 10E-5. It counts as functional.
The subject of experiment [9] is A549. In words: Percent growth inhibition against human lung A-549 cell lines at the concentration of 10E-6. Type of experiment: functional.
For experiment [10], the system named is Calf thymus DNA. Nature of the experiment: Thermal denaturation of calf thymus DNA at 18 hr at 37 degree C. Type of experiment: nucleic-acid assay. The conditions noted are these: Bos taurus. The method in brief:
as §1

The test system of experiment [11] is SiHa. In words: Percent growth inhibition against human cervix SiHa cell lines at the concentration of 10E-6. It counts as functional.
For experiment [12], the system named is HT-29. In words: Percent growth inhibition against human colon HT-29 cell lines at the concentration of 10E-4. Type of experiment: functional.
In experiment [13] the test system is HOP-62. In words: Percent growth inhibition against human lung HOP-62 cell lines at the concentration of 10E-5. Type of experiment: functional.
Experiment [14] relates to HCT-15. Nature of the experiment: Percent growth inhibition against human colon HCT-15 cell lines at the concentration of 10E-6. Type of experiment: functional.
The subject of experiment [15] is HT-29. In words: Percent growth inhibition against human colon HT-29 cell lines at the concentration of 10E-5. Type of experiment: functional.
In experiment [16] the test system is L1210. Nature of the experiment: In vitro cytotoxicity against mouse leukemia L1210 cell lines. It counts as functional, cell-based.
For experiment [17], the system named is Calf thymus DNA. Nature of the experiment: Thermal denaturation of calf thymus DNA at 37 degree C. The conditions noted are these: Bos taurus. It counts as nucleic-acid assay. The method in brief:
as §1

The structures appear in SMILES notation.

With `COc1cc2c(cc1OCCCCC(=O)Nc1cccc3c1C(=O)c1ccccc1C3=O)N=C[C@@H]1CCCN1C2=O`, the Inhibition amounted to 93% in experiment [1]; 73% in experiment [3]; 49% in experiment [4]; 73% in [5]; 73% in experiment [6]; 82% in experiment [7]. Besides, the Inhibition is reported as 10% in experiment [8]; 56% in [9]; 40% in experiment [11]; 93% in [12]; 97% in [13]; 61% in experiment [14]. In experiment [15], this molecule had an Inhibition of 87%. The ΔTm in [2] came to 5.1 °C; in experiment [10] it was 5.2 °C.

`O=C1c2c(O)ccc(O)c2C(=O)c2c(NCCNCCO)ccc(NCCNCCO)c21` [MITOXANTRONE] showed a concentration for half-maximal inhibition (IC50) in experiment [16] of 100 nM. Also, the ΔTm in experiment [17] came out at 15.9 °C.

Take `COc1cc2c(cc1OCCCC(=O)Nc1cccc3c1C(=O)c1ccccc1C3=O)N=C[C@@H]1CCCN1C2=O`: the Inhibition in experiment [1] is 93%; in experiment [3] it was 68%; in experiment [4] it was 52%; in experiment [5] it was 74%; in [6] it was 57%; in [7], 66%. For the same molecule, the Inhibition is 27% in experiment [8]; 47% in [9]; 41% in [11]; 93% in [12]; 90% in experiment [13]; 59% in experiment [14]. In experiment [15], this molecule showed an Inhibition of 86%. In addition, the results for the ΔTm in experiment [2] and in experiment [10] were 8.9 °C and 9.1 °C, respectively.

As for `COc1cc2c(cc1O)N=C[C@@H]1CCCN1C2=O`, the ΔTm in experiment [2] amounted to 0.3 °C.

For the origin of these results see ChEMBL document CHEMBL1137037, “Pyrrolo[2,1-c][1,4]benzodiazepine-anthraquinone conjugates. Synthesis, DNA binding and cytotoxicity” (Bioorg Med Chem Lett, 2004).
